Data set [1] concerns HCT116 cells. In words: MTT cytotoxicity assay, HCT116. Type of data set: cell-based, human. As to conditions: for IC50: read-out: IC50 (cytotoxicity), HCT116, 48 h. The procedure, abridged:
(§1)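 Human epithelia-derived lines grown in 10% FBS media at 37°C, 5% CO2: FLC-4 in DMEM/F12, MCF7 in Eagle's MEM + 10 μg/mL insulin, HCT116 in McCoy's 5A, AGS/HEK293 in DMEM, TE4 in RPMI. Cells seeded 24 h before test compound, then exposed 48 h at 37°C. MTT 4 h; overnight solubilisation (DMF/acetic acid/HCl/SDS); OD 570 nm. n = 3. IC20 reported as maximum tolerated concentration.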
On the technique in general: Tetrazolium assays rely on reduction of a dye to a coloured formazan, in cell work by metabolically active cells.

The subject of data set [2] is FLC-4 cells. In words: MTT cytotoxicity assay, FLC-4. The class given is cell-based, human. The conditions noted are these: for IC50: read-out: IC50 (cytotoxicity), FLC-4, 48 h. The procedure, abridged:
as §1

Data set [3] has as its system AGS cells. In words: MTT cytotoxicity assay, AGS. Type of data set: cell-based, human. The conditions noted are these: for IC50: read-out: IC50 (cytotoxicity), 48 h. The procedure, abridged:
as §1

Data set [4] relates to TE4 cells. In words: MTT cytotoxicity assay, TE4. The class given is cell-based, human. The conditions noted are these: for IC50: read-out: IC50 (cytotoxicity), TE4, 48 h. The procedure, abridged: as §1
Data set [5] has as its system low TC4ATS-Cd-sensitive leukemia cell lines and epithelia-derived cell lines except for HEK293. The class given is cell-based, human. The conditions noted are these: 50 μM, 24 h, western blot. For orientation: A western blot detects proteins with antibodies after separation by electrophoresis.
The test system of data set [6] is HEK293 cells. The data set can be described thus: MTT cytotoxicity assay, HEK293. The conditions noted are these: for IC50: read-out: IC50 (cytotoxicity), HEK293, 48 h. Type of data set: cell-based, human. The procedure, abridged:
as §1

Data set [7] concerns HPB-ALL cells. In words: Western blot of activated caspase-3 and cleaved PARP, HPB-ALL. Type of data set: cell-based, human. The conditions noted are these: 50 μM, 24 h. The procedure, abridged: (§2)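 Leukemia cells treated with test compound for 24 h. Equal protein run on reducing SDS-PAGE and transferred to PVDF. Blocked in 1% skim milk; probed for activated caspase-3, cleaved PARP and β-actin; peroxidase secondary antibody; ECL detection.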

The subject of data set [8] is JKT-beta-del cells. In words: MTT cytotoxicity assay, JKT-beta-del. Type of data set: cell-based, human. As to conditions: read-out: IC50 (cytotoxicity), 48 h. The procedure, abridged:
(§3)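 Leukemia lines kept in RPMI medium with 10% FBS and antibiotics, 37°C, 5% CO2. Cells plated directly with test compound and incubated 48 h at 37°C. MTT added for 4 h; formazan dissolved overnight at room temperature in extraction solution (40% dimethylformamide, 2% acetic acid, 0.03 M HCl, 20% SDS); OD 570 nm. Means ± SD, n = 3.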

Data set [9] deals with Jurkat cells. In words: MTT cytotoxicity assay, Jurkat. The class given is cell-based, human. As to conditions: read-out: IC50 (cytotoxicity), 48 h. The procedure, abridged:
as §3

In data set [10] the test system is HL-60 cells. In words: MTT cytotoxicity assay, HL-60. Type of data set: cell-based, human. The conditions noted are these: read-out: IC50 (cytotoxicity), HL-60, 48 h. Put shortly:
as §3

Data set [11] has as its system HPB-ALL cells. The data set can be described thus: MTT cytotoxicity assay, HPB-ALL. Type of data set: cell-based, human. As to conditions: read-out: IC50 (cytotoxicity), 48 h. Put shortly: as §3
Data set [12] relates to MCF7 cells. In words: MTT cytotoxicity assay, MCF7. The class given is cell-based, human. The conditions noted are these: for IC50: read-out: IC50 (cytotoxicity), MCF7, 48 h. Put shortly:
as §1

Data set [13] has as its system PEER cells. In words: MTT cytotoxicity assay, PEER. Type of data set: cell-based, human. The conditions noted are these: read-out: IC50 (cytotoxicity), 48 h. The procedure, abridged: as §3
Data set [14] deals with Jurkat cells. In words: Jurkat xenograft model in SCID mice. The class given is in vivo. The conditions noted are these: for tumor weight vs vehicle: day 35 after inoculation; for Survival: tumor-bearing SCID mice. Put shortly: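 Six-week-old female SCID mice inoculated s.c. with 5 × 10^7 Jurkat cells. From day 20, mice received saline vehicle, test compound 13 mg/kg (13 μmol/kg) or CdCl2 3 mg/kg (13 μmol/kg) i.p. three times weekly for 2 weeks, n = 5 per group. Body weight and tumor size taken three times weekly; volume = long × short² × 1/2. Killed on day 35; tumors, liver, kidney, spleen and lung weighed. Student's t-test.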

In data set [15] the test system is HUT78 cells. The data set can be described thus: MTT cytotoxicity assay, HUT78. Type of data set: cell-based, human. The conditions noted are these: read-out: IC50 (cytotoxicity), HUT78, 48 h. The procedure, abridged:
as §3

For data set [16] the following is noted: in vivo; cited from earlier work.
Data set [17] has as its system Jurkat cells. The data set can be described thus: Lactate dehydrogenase. The class given is cell-based, human. As to conditions: 48 h.
Data set [18] relates to Jurkat cells. The data set can be described thus: Western blot of activated caspase-3 and cleaved PARP, Jurkat. Type of data set: cell-based, human. As to conditions: 24 h. Put shortly:
as §2

For data set [19], the system named is caspase-3 in Jurkat cells. The data set can be described thus: Caspase-3 activity assay with fluorogenic substrate in cell lysates. The class given is cell-based, human. As to conditions: Ac-DEVD-MCA substrate.
[20] abbreviates: 13 μmol/kg i.p. three times weekly for 2 weeks.

Broadly, the IC50 is the concentration that gives 50% inhibition. Regarding `[Cl][Cd][Cl]` [CdCl2, Cadmium chloride, reference compound], the concentration for half-maximal inhibition (IC50) worked out at 47 µM in data set [1]; 0.106 mM in data set [2]; 60 µM in data set [3]; 0.129 mM in data set [4]; 1.9 µM in data set [6]; 30 µM in data set [8]. The half-maximal inhibitory concentration (IC50) in data set [9] stood at 6.5 µM; in data set [10], 27 µM; in data set [11] it was 9.8 µM; in [12], 0.036 mM; in data set [13], 28 µM; in data set [15], 25 µM. Moreover, in [5], the “apoptotic events (caspase-3 activation, PARP cleavage)” value was “not elicited”. For the same molecule, the “caspase-3 activation and cleavage of PARP” value in [7] is “induced”. The “renal atrophy (relative kidney weight)” value in [14] (setting [20]) is listed as “notably induced renal atrophy”. In data set [14] (setting [20]), the “tumor weight vs vehicle” value is listed as “non-significant decrease”. Besides, the Survival in [14] (setting [20]) is recorded as 3/5.
Regarding `O=S(=O)(O)c1cc2c(O)c(c1)Cc1cc(S(=O)(=O)O)cc(c1O)Cc1cc(S(=O)(=O)O)cc(c1O)Cc1cc(S(=O)(=O)O)cc(c1O)C2` [C4ATS, p-tetrasulfonated calix[4]arene], the “dose without toxic effects, acute toxicity” value in [16] was at least 100 mg/kg.
With “cadmium-coordinated thiacalix[4]arene tetrasulfate [TC4ATS-Cd]”, the 50% inhibitory concentration (IC50) in data set [1] was 1500 µM; in data set [2], 2.45 mM; in data set [3] it was 947 µM; in data set [4], 2.13 mM; in [6], 15 µM; in data set [8] it was 275 µM. In addition, the IC50 in data set [9] amounted to 6.9 µM; in data set [10] it was 81 µM; in [11] it was 17 µM; in data set [12] it was 2.21 mM; in data set [13], 144 µM; in data set [15], 35 µM. Besides, the IC20 in [1] (read-out: maximum tolerated concentration (=IC20 value), HCT116, 48 h) was 280 µM; in data set [2] (read-out: maximum tolerated concentration (=IC20 value), FLC-4, 48 h), 667 µM; in data set [3] (read-out: maximum tolerated concentration (=IC20 value), 48 h), 505 µM; in [4] (read-out: maximum tolerated concentration (=IC20 value), TE4, 48 h), 454 µM; in [6] (read-out: maximum tolerated concentration (=IC20 value), HEK293, 48 h) it was 6.8 µM; in data set [12] (read-out: maximum tolerated concentration (=IC20 value), MCF7, 48 h), 1.33 mM. In addition, in [5], the “apoptotic events (caspase-3 activation, PARP cleavage)” value is given as “not elicited”. Further, the “caspase-3 activation and cleavage of PARP” value in data set [7] is listed as “induced”. Further, the LDH release entry in data set [17] is “increased LDH release from Jurkat cells in a dose-dependent manner”. The “cleavage of PARP” value in data set [18] is “consistently and markedly upregulated”. Also, the “levels of activated caspase-3 protein” value in data set [18] was “upregulated”. For the same molecule, the caspase-3 proteolytic activity entry in [19] is “increased its proteolytic activity”. The “body weight changes vs vehicle” value in data set [14] (setting [20]) was “no significant difference”. In addition, the “renal atrophy (relative kidney weight)” value in data set [14] (setting [20]) is reported as “no significant atrophy”. Further, the “tumor weight vs vehicle” value in data set [14] (setting [20]) is reported as “significantly lower”. In data set [14] (13 mg/kg, xenograft model in mice), the “tumor growth of Jurkat cells” value is reported as “significantly suppressed”. In addition, the Survival in data set [14] (setting [20]) is 5/5.

Values taken from PMC4452166 (Cancer Science, 2015).
